Reference: ChEMBL document CHEMBL1123681, “Molecular modification of anticholinergics as probes for muscarinic receptors. 2. Amino esters of alpha-methyltropic acid” (J Med Chem, 1987)

Assays:
ileum (Cavia porcellus) = experiment: Antispasmodic activity was calculated as molar concentration of antagonist that inhibited 50% of a standard contraction response from isolated guinea pig ileum preparation; settings: read-out: ID50 (the source's name)
Rattus norvegicus [1] = organism: Rattus norvegicus; experiment: Relative potency with respect to (+/-)-3-Hydroxy-2-methyl-2-phenyl-propionic acid 2-diethylamino-ethyl ester in isolated rat ileum preparation; format: functional
Rattus norvegicus [2] = organism: Rattus norvegicus; experiment: Antispasmodic activity was calculated as molar concentration of antagonist that inhibited 50% of a standard contraction response from isolated rat ileum preparation; format: functional; settings: read-out: ID50 (the source's name)
Rattus norvegicus [3] = organism: Rattus norvegicus; experiment: (§1) Antispasmodic activity was measured as uM); format: functional
Rattus norvegicus [4] = organism: Rattus norvegicus; experiment: as §1; format: functional; remark: listed apart in the source
Rattus norvegicus [5] = organism: Rattus norvegicus; experiment: Antispasmodic activity calculated as ability of compound to block ACh-induced contractions of the ileum and expressed as pA2; format: functional, organism-based; settings: for Kb: Rattus norvegicus, Ileum, read-out: pA2 (converted)
In short: (§2)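 Ileum from overnight-fasted rats killed by cervical dislocation, suspended in aerated Tyrode solution and recorded via force-displacement transducer. Contractions measured across increasing ACh concentrations, then ACh responses with antagonist present. pA2 derived by the Ariens–van Rossum method as the mean from linear regression of two or more experiments at four or more dose levels. ID50 is the molar antagonist concentration inhibiting 50% of a standard contraction.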

Cavia porcellus [6] = organism: Cavia porcellus; experiment: Ability to inhibit 50% standard contraction response of the guinea pig ileal tissue was measured with increasing concentrations of Acetylcholine (ACh) in the tissue bath; format: functional
Rattus norvegicus [7] = organism: Rattus norvegicus; experiment: as §1; format: functional; remark: listed apart in the source
Cavia porcellus [8] = organism: Cavia porcellus; experiment: Ability to inhibit 50% standard contraction response of the guinea pig ileal tissue was measured with increasing concentrations of Acetylcholine (ACh) in the tissue bath
Rattus norvegicus [9] = organism: Rattus norvegicus; experiment: Antispasmodic activity was measured as percent reduction in rat ileum contraction against 300 ug/mL barium chloride 3 ug/mL (6.4X 10E-6 uM); format: functional
In short: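 Rat ileum strips in a tissue bath were contracted with a standard BaCl2 dose (300 μg/mL), chosen from a preliminary dose-response, then washed back to baseline. Test compound was added and equilibrated for 10 min. Without washout, the same BaCl2 dose was given again. Percent inhibition was taken from the contraction before versus after compound.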

Cavia porcellus [10] = organism: Cavia porcellus; experiment: Antispasmodic activity was determined from isolated guinea pig ileum preparation
Rattus norvegicus [11] = organism: Rattus norvegicus; experiment: Antispasmodic activity was calculated according to Ariens and van Rossum from isolated rat ileum preparations; format: functional; settings: read-out: pA2 (converted)
In short: as §2

Rattus norvegicus [12] = organism: Rattus norvegicus; experiment: Antispasmodic activity was measured as percent reduction in rat ileum contraction against 300 ug/mL barium chloride 0.5 ug/mL (1.5 X 10E-6 uM); format: functional
In short: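 Ileum strips from overnight-fasted rats killed by cervical dislocation, held in a tissue bath with force-displacement transducer recording. BaCl2 at 300 µg/mL, a standard dose set by a preliminary dose-response study, induced contraction; tissue washed back to baseline. Test agent equilibrated 10 min, then the same BaCl2 dose was added without washout. Percent inhibition was taken from contraction before versus after agent.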

CCN(CC)CCOC(=O)C(C)(COC(C)=O)c1ccccc1.Cl (stereo unspecified)
IC50 (ileum (Cavia porcellus)): 394 nM | Relative potency (Rattus norvegicus [1]): 0.8

CCN(CC)CCOC(=O)C(C)(CF)c1ccccc1.Cl (stereo unspecified)
IC50 (Rattus norvegicus [2]; Rattus norvegicus, Ileum): 301 nM | Inhibition (Rattus norvegicus [3]): 15.7% | Inhibition (Rattus norvegicus [4]): 24% | Kb (Rattus norvegicus [5]): 302 nM | Relative potency (Rattus norvegicus [1]): 1.04 | ID50 (Cavia porcellus [6]): 411 nM | Inhibition (Rattus norvegicus [7]): 35.7%

CCN(CC)CCOC(=O)C(C)(CCl)c1ccccc1.Cl (stereo unspecified)
IC50 (Rattus norvegicus [2]; Rattus norvegicus, Ileum): 554 nM | ID50 (Cavia porcellus [8]): 1170 nM | Kb (Rattus norvegicus [5]): 550 nM | Relative potency (Rattus norvegicus [1]): 0.57

CCN(CC)CCOC(=O)C(C)(CI)c1ccccc1.Cl (stereo unspecified)
IC50 (Rattus norvegicus [2]; Rattus norvegicus, Ileum): 38.7 nM | Kb (Rattus norvegicus [5]): 38.9 nM | Relative potency (Rattus norvegicus [1]): 8.11

CCN(CC)CCOC(=O)C(C)(CBr)c1ccccc1.Cl (stereo unspecified)
IC50 (Rattus norvegicus [2]; Rattus norvegicus, Ileum): 127 nM | Kb (Rattus norvegicus [5]): 126 nM | Relative potency (Rattus norvegicus [1]): 2.47

CCN(CC)CCOC(=O)C(C)(COS(=O)(=O)c1ccc(C)cc1)c1ccccc1.Cl (racemic)
Inhibition (Rattus norvegicus [9]): 33% | IC50 (Rattus norvegicus [2]): 38.9 nM | pA2 (Rattus norvegicus [5]): 7.41 | Relative potency (Rattus norvegicus [1]): 8.07

CCN(CC)CCOC(=O)C(C)(CO)c1ccccc1.Cl (racemic)
IC50 (Rattus norvegicus [2]): 314 nM | pA2 (Rattus norvegicus [5]): 6.5 | ID50 (Cavia porcellus [6]): 483 nM

CCN(CC)CCOC(=O)C(C)(CO)c1ccccc1.Cl (single isomer, unassigned; (+))
IC50 (Rattus norvegicus [2]): 1140 nM | Log K (Cavia porcellus [10]): 6.13 | pA2 (Rattus norvegicus [5]): 5.94 | Relative potency (Rattus norvegicus [1]): 0.27

CCN(CC)CCOC(=O)C(C)(CO)c1ccccc1.Cl (single isomer, unassigned; (-))
IC50 (Rattus norvegicus [2]): 16.3 nM | Log K (Cavia porcellus [10]): 7.996 | Kb (Rattus norvegicus [11]): 16.2 nM | Relative potency (Rattus norvegicus [1]): 19.26

CCN(CC)CCOC(=O)C(C)(COS(=O)(=O)c1ccc(C)cc1)c1ccccc1.Cl (stereo in doubt; 2a)
IC50 (Rattus norvegicus [2]): 31 nM | pA2 (Rattus norvegicus [5]): 7.51 | Relative potency (Rattus norvegicus [1]): 10.13

CCN(CC)CCOC(=O)C(C)(COS(=O)(=O)c1ccc(C)cc1)c1ccccc1.Cl (stereo in doubt; 2b)
IC50 (Rattus norvegicus [2]): 172 nM | pA2 (Rattus norvegicus [5]): 6.77 | Relative potency (Rattus norvegicus [1]): 1.83

CN1[C@@H]2CC[C@H]1C[C@@H](OC(=O)C(CO)c1ccccc1)C2 (stereo partly specified) [ATROPINE]
Inhibition (Rattus norvegicus [12]): 5.9%
